Assay: Toxicity liver stage against HepG2, at 10uM
Type: cell-based
Design: test concentration 10 uM, cell line HepG2-A16-CD81EGFP
Conditions: human, HepG2-A16-CD81EGFP cells; read-out: INHIBITION
In short: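 Uninfected HepG2-A16-CD81EGFP cells, 3 × 10^3 per well, 1536-well, plated on prespotted compound at 10 μM final, parasite-free screening media added to match infected plates; puromycin 10 μM positive, DMSO 0.5% negative; run in parallel with 48 h PbLuc assay at 37 °C, 5% CO2; viability by CellTiter-Glo luminescence, normalized to controls.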

Row | SMILES | cytotoxicity at 10 µM [%]
1 | Cc1nnc(NCc2cccc(OCC3CCCO3)c2)c(C#N)c1C (stereo not given) | -33.8
2 | Cc1csc(NC(=O)CN(C)CCOc2cccc(F)c2)n1 | 0.115
3 | COc1ccc(CNC[C@H]2COCc3nc4cc(F)ccc4n32)cn1 | 0.734
4 | CCS(=O)(=O)c1ccc2oc([C@H]3CCN(Cc4ccncc4)C3)nc2c1 | 23.7
5 | O=C1CO[C@H]2CN(S(=O)(=O)c3ccccc3)C[C@H]2N1Cc1ccccn1 | -1.11
6 | Cc1cc2nc(CO[C@H]3CN(C)C[C@H]3F)[nH]c2cc1C | 2.78
7 | COc1cccc(CN2CCCC2c2cccc(F)c2)c1OC (stereo not given) | 6.01
8 | N#Cc1cnc(N2CCC3(CC2)OCCO3)nc1N | 3.51
9 | CN(C)CCN(C)c1cc(N2CCN(c3ccccn3)CC2)ncn1 | 1.23
10 | CCOC(=O)N1[C@@H](c2ccco2)[C@@H](CO)C[C@]12CCCCNC2=O | 0.644
11 | O=C(CCC(=O)N1CCc2[nH]c3ccccc3c2C1)NCc1ccco1 | 3.59
12 | CC(C)C1SCC(=O)Nc2c1c(O)nn2C1CCCC1 (stereo not given) | 1.4
13 | CN1C(=O)c2cccc(NC(=O)c3cccc(S(C)(=O)=O)c3)c2C1=O | -7.75
14 | O=C(N1CCCC1)N1C[C@@H]2CCNC[C@@H]21 | 0.375
15 | CN(C)C(=O)C1CCC2(CCN(Cc3ccc4ccccc4n3)CC2)O1 (stereo not given) | 5.09
16 | Cc1csc(CN2CCC[C@]3(C[C@H](OCC4CC4)CO3)C2)n1 | -141
17 | Cc1nc(CN2C[C@@H]3CN(C(=O)c4ccoc4C)C[C@@H]3C2)cs1 | -144
18 | O=C(NCc1cnc2n1CCN(c1ncc(F)cn1)CC2)C1CCC1 | -0.881
19 | O=C(c1ccnn1COc1ccc(Cl)cc1)N1CCCC1 | -2.34
20 | CCc1oc2ccc(NS(=O)(=O)CC)cc2c1C(=O)OC | 5.05
21 | CN1CCN(C(=O)c2nnc3ccc(Cl)cc3n2)CC1 | 6.28
22 | COc1cccc(F)c1CN1CCC(c2nccc(C)n2)C1 (stereo not given) | 5.29

Row | SMILES | cytotoxicity at 10 µM [%]
23 | Cc1cncnc1C1CCN(C(=O)C2(C)CCCCN2C)CC1 (stereo not given) | 1.06
24 | Cc1nccc(N(C)Cc2ncc(-c3ccccc3C(=O)O)s2)n1 | 1.31
25 | O=C(Cc1cccnc1)N1CCC(c2nnc(-c3ccccn3)o2)CC1 | 0.91
26 | Cc1ccc(CC2COCCN(S(=O)(=O)c3ccccc3)C2)nc1 (stereo not given) | -4.48
27 | O=C(Cc1ccccc1)NCc1ncc(-c2ccccc2C(=O)O)cn1 | -1.89
28 | Cc1n[nH]c(C)c1S(=O)(=O)N1CCC(Oc2ccccc2F)CC1 | 1.22
29 | CNC(=O)C1CCCN(C(=O)c2ccccc2-n2cc(CN)cn2)C1 (stereo not given) | -2.3
30 | Cc1c(CN2CCCC2(C)C(=O)NC2CCCC2)cnn1C (stereo not given) | 1.05
31 | Cc1cc2n(n1)[C@@H](C(F)(F)F)C[C@@H](C1CCCN(C(=O)C(C)C)C1)N2 (stereo not given in full) | -22.1
32 | C[C@@H]1C[C@H](C(F)(F)F)n2nc(C3CCN(S(C)(=O)=O)CC3)cc2N1 | -16.9
33 | O=S1(=O)NC(C2CCN(Cc3ccncc3)CC2)Nc2ccccc21 (stereo not given) | -19.3
34 | CNC(=O)Cn1ccc2ccc(NC(=O)C(C)C)cc21 | 0.153
35 | O=C(COCCOc1ccccc1)NC1CCN(c2ncccn2)CC1 | -4.9
36 | CCc1nnc2n1CCN(C(C(N)=O)c1ccc(F)cc1)C2 (stereo not given) | -8.13
37 | CC1Oc2c(cccc2C(=O)N2CCCCCC2)NC1=O (stereo not given) | -6.81
38 | CN(CCCn1cnc2c(N)ncnc21)Cc1ccccc1 | -4.87
39 | Cn1nnnc1SCC1(O)CCCCC1 | 1.06
40 | O=C1CCN(C(=O)NCCc2c[nH]c3ccc(Cl)cc23)CCN1 | 4.26
41 | CCC(=O)NC1CCCN(c2cncc(OCc3ccccc3)n2)C1 (stereo not given) | -2.08
42 | COc1ccc(C(C)NCCc2ccc(NC(C)=O)cc2)c(OC)c1 (stereo not given) | 4.49
43 | CCOCCNC(=O)Nc1ccc(OCc2noc(C3CC3)n2)cc1 | 6.48
44 | O=C(Cn1cccnc1=O)NCc1cccnc1OCC(F)(F)F | -11.9

Row | SMILES | cytotoxicity at 10 µM [%]
45 | COc1ccc(S(=O)(=O)Nc2cccnc2-n2cncn2)cc1C | -6.87
46 | CNS(=O)(=O)c1ccccc1N1CCN(C(C)C(=O)OC)CC1 (stereo not given) | 0.375
47 | CC(C)Oc1ccc(CNC(=O)C2CCS(=O)(=O)C2)cn1 (stereo not given) | 0.788
48 | CCc1n[nH]c(C2CN(C(=O)CCOCC(F)(F)F)CCO2)n1 (stereo not given) | 10.4
49 | CCn1ncc2c1CCCC2NCc1ccc2c(c1)OCCO2 (stereo not given) | -9.12
50 | CCc1csc(NC(=O)NCc2ccccn2)n1 | -4.61
51 | Cc1ccc(C(=O)NCC(c2cnn(C)c2)N(C)C)c(O)c1 (stereo not given) | -7.93
52 | CC(C)N(CC(N)=O)C(=O)c1cc(F)ccc1N1CCN(C)CC1 | 7.66
53 | O=C(CN1CCC(OCC2CCCO2)CC1)NCC(F)(F)F (stereo not given) | -1.2
54 | COc1ccccc1C(=O)N1CCN(CCc2scnc2C)CC1 | 1.79
55 | CC(C)CC(CC(C)C)NC(=O)c1ccn(C)c(=O)c1 | -0.717
56 | C=C(C)CN(CC)Cc1nc(C(C)(C)C)no1 | -4.57
57 | CC(C)c1cccc(-n2cc(O)c(C(=O)NCCCn3cccn3)n2)c1 | -1.59
58 | CN(Cc1nnn(CC2CC2)n1)C(=O)c1ccccc1 | 0.889
59 | CCc1nc(CCNC(=O)Nc2ccc(C(=O)NC)cc2C)cs1 | 27.7
60 | O=C(CCNS(=O)(=O)c1ccccc1)NCc1ccoc1 | -0.886
61 | CC(O)CN1CCN(C(=O)CN(C)c2ccc(Cl)cn2)CC1 (stereo not given) | -1.95
62 | CCc1n[nH]c(C2CN(CC(=O)NCCc3ccsc3)CCO2)n1 (stereo not given) | -11
63 | CCN(CC)C(=O)c1ccc(NC(=O)CNc2ccc(Br)cc2F)cc1 | 4.52
64 | CC(C)OC[C@H]1CCC[C@]12CN(S(=O)(=O)c1cn(C)cn1)CCO2 | 5.19
65 | O=c1[nH][nH]cc1-c1ccnc(NCCN2CCCCC2)n1 | -10.4
66 | CN(C)c1ncc(-c2ccc(NC(=O)[C@@H]3CCCCN3)cc2)cn1 | -7.94

Row | SMILES | cytotoxicity at 10 µM [%]
67 | CN(C)CCn1ccnc1C1CCCN(C(=O)CCc2cccnc2)C1 (stereo not given) | -3.64
68 | Cc1cc(N(C)CCC(O)c2ccccc2)n2nccc2n1 (stereo not given) | -2.84
69 | O=C(Nc1cnn(CC(=O)N2CCCCO2)c1)c1ccsc1 | -1.23
70 | CC(C)(CN1CCC(Cc2cccc(C(=O)O)c2)C1)N1CCOCC1 (stereo not given) | 3.98
71 | CC(O)C(=O)N1CCC(c2[nH]ncc2-c2ccccc2)CC1 (stereo not given) | -2
72 | Cc1nccc(N2CCCC(c3nnc(Cn4ccnc4C)n3C)C2)n1 (stereo not given) | -2.04
73 | COc1ccccc1OC1CN(C(=O)Cc2c(C)nc(N)nc2C)C1 | 0.866
74 | COCC(=O)N1CCc2[nH]nc(-c3ccc4c(c3)OCO4)c2C1 | -137
75 | Cc1cc(S(=O)(=O)N2C[C@H](C3CC3)[C@@H](N)C2)c(C)s1 | -2.36
76 | O=C(O)CC1COCCN1C(=O)C1(c2ccc(Cl)cc2)CCC1 (stereo not given) | -17.8
77 | COC(=O)N1CCC(c2nnc(Cn3ccnc3)n2C)CC1 | -110
78 | Cc1c(CN2CCc3[nH]cnc3C2C(=O)O)[nH]c2ccc(F)cc12 (stereo not given) | -4.23
79 | CN(C)c1ccc(C2CC(=O)Nc3c2cnn3Cc2ccco2)cc1 (stereo not given) | -3.08
80 | CN(CC1CCOC1)S(=O)(=O)c1cccc(C(=O)N2CCOCC2)c1 (stereo not given) | -13.3
81 | Cc1[nH]c2c(F)cccc2c1CC(=O)NCCCc1csc(N)n1 | -3.57
82 | N[C@@H]1c2ccccc2C2(CCN(C(=O)c3ccc(CO)o3)CC2)[C@H]1O | 3.92
83 | CC(=O)N1C[C@H]2CNC[C@@]2(C(=O)NCCOc2ccccc2F)C1 | 2.8
84 | CCc1[nH]c2c(CNC(=O)[C@@H]3CCCN3C)cc(C)cc2c1C | -3.33
85 | CCc1cc(CN(C)Cc2nc(-c3sccc3C)oc2C)on1 | -3.81
86 | O=C(Cn1nc2ccccc2n1)N1CCCn2cncc2C1 | 1.87
87 | Cc1nc(N)nc(C)c1CC(=O)N1CCC2(CC1)OCCCC2O (stereo not given) | -1.8
88 | O=C1CCCc2cc(S(=O)(=O)NCc3ccccn3)ccc2N1 | 2.41

Row | SMILES | cytotoxicity at 10 µM [%]
89 | C1CCC(c2nn3c(C4CCCO4)nnc3s2)C1 (stereo not given) | 8.51
90 | Cc1nc2ccccc2c(=O)n1CCC(=O)N1CCCCCC1 | -6.57
91 | CCc1nnc2n1CCN(C(=O)c1cc3ccc(F)cc3nc1C)C2 | -9.37
92 | Cc1ccc(OCC(=O)NS(=O)(=O)c2cccnc2)cc1C | 4.36
93 | CC(C)Cc1noc(CN2CCOCC2)n1 | -2.27
94 | Cc1cnn(CCNCc2csc(-c3cccs3)n2)c1 | -9.91
95 | O=C(CCCc1nnc(-c2ccccc2)o1)N1CCN(CCO)CC1 | -6.31
96 | Cc1n[nH]c(C)c1NC(=O)CN1CCc2c(nc(C3CC3)n2C)C1 | -3.15
97 | CCN(Cc1ccc2c(c1)OCCO2)C(=O)NC(C)Cn1ccnc1 (stereo not given) | -2.79
98 | COCc1ccccc1CNc1cc(N2CCCC2CO)ncn1 (stereo not given) | -1.81
99 | Cc1nc(O)cc(C2(C)CCCNC2)n1 (stereo not given) | 2.98
100 | Cc1cc(C[C@@H]2COC[C@H]2NCc2ccc(C)c(C)c2)on1 | 8.1
101 | O=C(Nc1cccnc1)[C@H]1CO[C@H]2CCNC[C@H]2C1 | 9.24
102 | O=C(O)[C@]12CCCN(Cc3ccsc3)C[C@H]1CN(c1ccccn1)C2 | -139
103 | CCn1nc(C)cc1C(=O)N1C[C@@H]2C[C@@H](C)O[C@@H]2C1 | 5.53
104 | CC(C)C(=O)N1CC2(CCN(CC(C)(C)C)CC2)C1 | -5.28
105 | O=C(C1CCC2(CCN(CC3CCOCC3)CC2)O1)N1CCCC1 (stereo not given) | 1.91
106 | Cc1csc2nc3n(c(=O)c12)CCN(Cc1ccccn1)CC3 | -18.2
107 | O=S(=O)(C1CC1)N1CCOC2(CCCN(Cc3ccccn3)C2)C1 (stereo not given) | -0.78
108 | O=C(NCc1ccc(Cl)cc1)C1=NOC2(CCNC2)C1 (stereo not given) | -4.21
109 | CC(C)N(C)Cc1nnc2n1CCN(Cc1ccncc1)CC2 | -2.42
110 | c1ccc(CO[C@@H]2CO[C@@]3(CCN(Cc4ccccn4)C3)C2)nc1 | -9.62

From ChEMBL document CHEMBL4513216, “Probing the Open Global Health Chemical Diversity Library for Multistage-Active Starting Points for Next-Generation Antimalarials” (ACS Infect Dis, 2020)
